Assay results from PubChem BioAssay.
The source made the active and inactive calls.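 How the source made its calls, unless noted: active means viability at or under a set limit in both replicates, limit being median viability minus 3 SD (cut at about 48% in these data, passing the limit was not always enough); inconclusive means at or under the limit in just one replicate; inactive means at or above the limit in both replicates.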 Square brackets hold non-standard residues; d marks the D form. Peptide text beside a SMILES is read from it. ξ: configuration not given here. ξV = CC(C)C(N)C(=O)O

How the values were obtained:
[1] = Her2 expression decrease, cell viability multiplex – SKBR3 breast tumor cells, AlphaScreen, ATP viability, primary screen (AID 461;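 active means Her2 level under about 52% in both replicate screens, with viability over 70% of control, limit read from the data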;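 on Her2 level: lower value means less Her2 protein in the cells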;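 on viability: percent of carrier control wells set as 100% viability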); settings: SKBR3 Her2 protein level, 18-24 h, measured here: SKBR3 viability, ATP luminescence, at 10 µM
[2] = target: Receptor tyrosine-protein kinase erbB-2 (Homo sapiens) (UniProt P04626); test: as above; settings: 18-24 h, at 10 µM, stronger effect = lower value
Sequence of Receptor tyrosine-protein kinase erbB-2 (Homo sapiens) (P04626 whole entry, looked up): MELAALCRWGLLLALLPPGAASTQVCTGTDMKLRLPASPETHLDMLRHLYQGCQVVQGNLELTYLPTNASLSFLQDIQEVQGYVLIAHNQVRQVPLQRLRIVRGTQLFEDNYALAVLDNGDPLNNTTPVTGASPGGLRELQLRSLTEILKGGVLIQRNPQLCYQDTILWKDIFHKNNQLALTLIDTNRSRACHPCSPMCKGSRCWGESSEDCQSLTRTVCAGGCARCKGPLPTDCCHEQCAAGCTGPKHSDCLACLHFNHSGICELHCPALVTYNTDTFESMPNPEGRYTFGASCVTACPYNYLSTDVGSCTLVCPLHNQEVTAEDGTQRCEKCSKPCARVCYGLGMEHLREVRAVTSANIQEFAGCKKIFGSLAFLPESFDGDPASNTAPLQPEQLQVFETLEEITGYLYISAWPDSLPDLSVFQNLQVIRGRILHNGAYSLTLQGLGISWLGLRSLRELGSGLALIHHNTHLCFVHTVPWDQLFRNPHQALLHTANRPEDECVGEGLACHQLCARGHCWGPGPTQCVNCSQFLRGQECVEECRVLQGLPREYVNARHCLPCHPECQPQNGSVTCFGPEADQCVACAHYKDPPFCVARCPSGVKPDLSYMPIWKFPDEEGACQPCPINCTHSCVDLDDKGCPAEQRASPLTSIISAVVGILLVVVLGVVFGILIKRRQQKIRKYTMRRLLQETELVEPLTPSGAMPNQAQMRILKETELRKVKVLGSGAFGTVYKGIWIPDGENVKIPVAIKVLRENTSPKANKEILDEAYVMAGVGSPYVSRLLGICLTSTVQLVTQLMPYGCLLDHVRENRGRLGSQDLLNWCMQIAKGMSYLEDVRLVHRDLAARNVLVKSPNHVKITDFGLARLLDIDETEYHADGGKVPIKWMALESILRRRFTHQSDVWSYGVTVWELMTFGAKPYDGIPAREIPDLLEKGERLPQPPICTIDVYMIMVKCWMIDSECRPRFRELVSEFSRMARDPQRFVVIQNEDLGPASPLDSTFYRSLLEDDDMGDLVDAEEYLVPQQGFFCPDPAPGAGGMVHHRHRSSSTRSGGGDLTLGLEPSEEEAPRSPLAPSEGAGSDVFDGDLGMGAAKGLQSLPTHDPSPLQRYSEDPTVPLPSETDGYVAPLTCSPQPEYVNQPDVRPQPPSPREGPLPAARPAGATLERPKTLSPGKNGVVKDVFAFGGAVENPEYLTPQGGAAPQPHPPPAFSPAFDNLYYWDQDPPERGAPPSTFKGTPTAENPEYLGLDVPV

[3] = reduced viability of SK-BR-3 breast cancer cells – cell-based, 24 h, human, pilot screen (AID 572;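 active means viability at or below 10% of carrier control in both of two separate runs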;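 further: compound exposure lasted between 18 and 24 h rather than exactly 24 h; 100% = carrier-treated control wells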); settings: SK-BR-3 viability, CellTiter-Glo luminescence, at 10 µM, stronger effect = lower value
[4] = HUVEC growth inhibition – cell-based, human, primary screen (AID 575;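 active means viability at or below 30% in both replicate assays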;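 further: 100% = median of untreated cell wells with 0.1% DMSO on each plate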); settings: HUVEC proliferation, CellTiter-Glo luminescence, 72 h; at 10 µM; stronger effect = lower value
How it was run: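 Test system: primary human umbilical vein endothelial cells; medium: endothelial basal medium with 2% FBS plus growth supplements; dosing: 10 µM compound only; times: 72 h treatment at 37 °C; signal: CTG luminescence; read-out: % viability relative to median vehicle-well signal on each plate; control set: vehicle and MePR control wells; plate: 384-well, collagen-coated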

[5] = H69AR cell proliferation blockers – human, duplicate replicates, primary screen (AID 580); settings: H69AR lung tumor cells viability, ATP luminescence, 72 h; at 10 µM; stronger effect = lower value;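 further: 100% = mean luminescence of untreated wells and 0% = no signal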
[6] = MRP1 drug-resistance reversers in H69AR cells – cell-based, doxorubicin co-treatment, pilot screen (AID 601;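 active means viability loss from added drug above about 55%, and viability with drug at most 40%, in both replicates, limit read from the data, passing the limit was not always enough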); settings: CellTiter-Glo, 72 h, at 10 µM; for differential viability (reversal): stronger effect = higher value
[7] = yeast transport mutant growth inhibition pilot in 384-well plates, post-Golgi transport modulator project (AID 636; in the data active means inhibition above about 31%); settings: absorbance 615 nm, about 18 h, stronger effect = higher value
[8] = growth suppression of yeast trafficking mutant, preliminary HTS, modulators of trafficking downstream of Golgi apparatus project, 1536-format plate, OD 615 nm (AID 637; in the data active means inhibition above about 30%); settings: yeast transport mutant growth, absorbance 615 nm, 18 h; stronger effect = higher value
[9] = H69AR cells + 2 uM doxorubicin, measured here: viability with 2 uM doxorubicin, stronger effect = lower value
[10] = H69AR cells, compound alone cytotoxicity

Row | SMILES | viability [1] [%] | Her2 level [2] | viability [3] | viability [4] | viability [5] | differential viability (reversal) ([6]; H69AR cells + 2 uM doxorubicin) | viability [6, 9] [%] | viability [6, 10] [%] | inhibition [7] | inhibition [8]
1 | CCC(C)(C(=O)NC1CCCC1)N(C(=O)c1cnccn1)c1c(C)n(C)n(-c2ccccc2)c1=O (stereo not given) | 97 | 124% (inactive) | 97% (inactive) | 94.4% (inactive) | 91.4% (inactive) | 0.145% (inactive) | 91.2 | 91.4 | 2.34% (inactive) | -7.38% (inactive)
2 | CC(=O)NC(C(=O)NCC(N)=O)C(C)C (stereo not given) (Ac-[ξV]-Gly-NH2) | 90 | 104% (inactive) | 90% (inactive) | 100% (inactive) | 93.9% (inactive) | -1.82% (inactive) | 95.7 | 93.9 | -5.58% (inactive) | -9.05% (inactive)
3 | Cc1ccc(-n2nnnc2SCC(=O)Nc2c(C)n(C)n(-c3ccccc3)c2=O)cc1 | 102 | 104% (inactive) | 102% (inactive) | 105% (inactive) | 90.8% (inactive) | -13.5% (inactive) | 104 | 90.8 | 0.8% (inactive) | 10.8% (inactive)
4 | O=C(CC(C(=O)N1CCc2ccccc21)n1ccnc1)NCc1cccnc1 (stereo not given) | 100 | 100% (inactive) | 100% (inactive) | 97.9% (inactive) | 89.1% (inactive) | -10.9% (inactive) | 100 | 89.1 | 1.17% (inactive) | 1.8% (inactive)
5 | CCOC(=O)N1CCN(C(=O)CSc2cc(C)nc3c(-c4ccccc4OC)c(C)nn23)CC1 | 79.5 | 90% (inactive) | 79.5% (inactive) | 94% (inactive) | 73.3% (inactive) | 48.5% (inactive) | 24.8 | 73.3 | -0.26% (inactive) | -1.43% (inactive)
6 | Cn1c(Cl)nc2ccccc21 | 115 | 96% (inactive) | 115% (inactive) | 90.7% (inactive) | 94.8% (inactive) | -5.28% (inactive) | 100 | 94.8 | -0.53% (inactive) | 0.97% (inactive)
7 | CC/C(O)=C(/C#N)c1nnc2n1CCCCC2 | 100 | 84% (inactive) | 100% (inactive) | 101% (inactive) | 97.4% (inactive) | 10.8% (inactive) | 86.5 | 97.4 | -4.68% (inactive) | -5.71% (inactive)
8 | Cn1cccc1Cc1nnc(SCC(=O)Nc2ccc(F)cc2F)n1-c1ccc(F)cc1 | 84 | 90.5% (inactive) | 84% (inactive) | 81.6% (inactive) | 94.8% (inactive) | 1.3% (inactive) | 93.5 | 94.8 | -1.03% (inactive) | -3.5% (inactive)
9 | Cc1noc(NS(=O)(=O)c2ccc(N3C(=O)c4ccccc4C3=O)cc2)c1C | 116 | 98% (inactive) | 116% (inactive) | 99.1% (inactive) | 107% (inactive) | 0.49% (inactive) | 106 | 107 | -3.47% (inactive) | 2.58% (inactive)
10 | COc1cccc(-c2cc(C(F)(F)F)n3ncc(C(=O)O)c3n2)c1 | 93 | 87.5% (inactive) | 93% (inactive) | 117% (inactive) | 108% (inactive) | 9.06% (inactive) | 98.8 | 108 | -3.2% (inactive) | -2.95% (inactive)
11 | O=C(CSc1nnc(-c2ccc(Br)o2)n1Cc1ccccc1)c1ccccc1F | 81.5 | 91% (inactive) | 81.5% (inactive) | 86.3% (inactive) | 64.7% (inactive) | -11.2% (inactive) | 75.9 | 64.7 | 3.11% (inactive) | -2.13% (inactive)
12 | CC(=O)Oc1ccc(CCC(C)OC(C)=O)cc1 (stereo not given) | 101 | 92% (inactive) | 101% (inactive) | 93.2% (inactive) | 99.7% (inactive) | 2.78% (inactive) | 96.9 | 99.7 | -6.13% (inactive) | -1.13% (inactive)
13 | O=C(Nc1ccccc1)N1C(=O)C2(OCCO2)c2ccccc21 | 114 | 118% (inactive) | 114% (inactive) | 100% (inactive) | 87% (inactive) | -11.8% (inactive) | 98.8 | 87 | -0.79% (inactive) | 1.64% (inactive)
14 | COc1cc(OC)c(C2N(C)c3ccccc3N2C)cc1OC | 91.5 | 112% (inactive) | 91.5% (inactive) | 86.7% (inactive) | 107% (inactive) | 8.16% (inactive) | 98.4 | 107 | -5.68% (inactive) | 4.26% (inactive)
15 | O=C(Nc1cccc(NC(=O)c2cccnc2)c1)c1cccnc1 | 89 | 80% (inactive) | 89% (inactive) | 119% (inactive) | 86.7% (inactive) | -2.21% (inactive) | 88.9 | 86.7 | -5% (inactive) | 1.67% (inactive)
16 | CCCCOc1ccc(-c2nnc(N)s2)cc1 | 85.5 | 98% (inactive) | 85.5% (inactive) | 93.3% (inactive) | 98.5% (inactive) | 12.6% (inactive) | 85.9 | 98.5 | 3.33% (inactive) | 1.15% (inactive)
17 | O=C(NCc1nnc(SCC(=O)N2CCCCCC2)o1)c1ccco1 | 104 | 100% (inactive) | 104% (inactive) | 101% (inactive) | 111% (inactive) | 18.3% (inactive) | 92.8 | 111 | -4.27% (inactive) | -0.48% (inactive)
18 | COc1ccc(-n2c(=O)[nH]cc(C(=O)Nc3ccc(NC(C)=O)cc3)c2=O)cc1 | 100 | 106% (inactive) | 100% (inactive) | 98.8% (inactive) | 96.1% (inactive) | 0.385% (inactive) | 95.7 | 96.1 | -3.78% (inactive) | 0% (inactive)
19 | CC1/C(=N/O)C(CN(C)C)C2CC1C2(C)C (stereo not given) | 107 | 84.5% (inactive) | 107% (inactive) | 99.3% (inactive) | 108% (inactive) | 31.7% (inactive) | 76.3 | 108 | -3.38% (inactive) | -3.49% (inactive)
20 | O=C(CN(CCc1ccccc1)C(=O)CNS(=O)(=O)c1ccccc1)NCC1CCCO1 (stereo not given) | 91 | 87.5% (inactive) | 91% (inactive) | 86.9% (inactive) | 102% (inactive) | 5.36% (inactive) | 96.2 | 102 | -0.81% (inactive) | -2.13% (inactive)
21 | CCOC(=O)C1C2C=CC3(CN(c4cccc(Cl)c4)C(=O)C13)O2 (stereo not given) | 86 | 80% (inactive) | 86% (inactive) | 91.2% (inactive) | 97.5% (inactive) | 1.17% (inactive) | 96.3 | 97.5 | -4.4% (inactive) | 0.17% (inactive)
22 | Cc1[nH]c2ccccc2c(=O)c1CN(C)Cc1ccccc1 | 92.5 | 95% (inactive) | 92.5% (inactive) | 100% (inactive) | 91.8% (inactive) | 2.49% (inactive) | 89.3 | 91.8 | -4.21% (inactive) | -0.98% (inactive)
23 | Nc1nc(N2C(=O)C3CC=CCC3C2=O)nn1-c1ccccc1 (stereo not given) | 101 | 130% (inactive) | 101% (inactive) | 105% (inactive) | 98.7% (inactive) | 2.73% (inactive) | 96 | 98.7 | 1.3% (inactive) | -12.2% (inactive)
24 | COCCNC(=O)C1CCCN(c2ncccn2)C1 (stereo not given) | 93 | 79% (inactive) | 93% (inactive) | 98.8% (inactive) | 89.8% (inactive) | -8.68% (inactive) | 98.5 | 89.8 | -7.81% (inactive) | 1.27% (inactive)
25 | Cc1noc(C)c1C(=O)Nc1ccc(Cl)cc1C(F)(F)F | 91 | 86.5% (inactive) | 91% (inactive) | 84.7% (inactive) | 93.1% (inactive) | -0.845% (inactive) | 94 | 93.1 | -6.13% (inactive) | 3.11% (inactive)
26 | CCOc1cc(S(=O)(=O)Nc2ccccn2)ccc1F | 114 | 110% (inactive) | 114% (inactive) | 108% (inactive) | 101% (inactive) | 7.25% (inactive) | 93.3 | 101 | -4% (inactive) | -5.9% (inactive)
27 | CC(C)c1nnc(SCC(=O)NCc2ccco2)n1C | 105 | 91% (inactive) | 105% (inactive) | 94.7% (inactive) | 79.6% (inactive) | -5.55% (inactive) | 85.2 | 79.6 | -0.14% (inactive) | 4.76% (inactive)
28 | COc1ccc(C(=O)N(CCCO)Cc2cc3c(C)ccc(C)c3[nH]c2=O)cc1OC | 90.5 | 95% (inactive) | 90.5% (inactive) | 113% (inactive) | 95.1% (inactive) | 12.2% (inactive) | 82.9 | 95.1 | -5.06% (inactive) | 2.46% (inactive)
